# Screening data (PubChem)
# Sampled rows, rich in hits. Any-hit rate of the full collection: about 3.6%.
# HSF1 activator – HSF-1 activators, primary screen, NIH3T3-HGL cells, MG132 stress, luminescence, single point | AID 504408, 2011 | 300,000 compounds, 1.7% hits | activation, % at 9 µM | NIH3T3-HGL HSF-1 luciferase reporter, 8 h; 100% = twice DMSO control signal;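 active means mean replicate activation of at least 50% with a set share of replicates each reaching 50%; inconclusive means only one of those two conditions met; inactive means mean below 50% and too few replicates reaching it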;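 further: 0% = median of the neutral control wells and 100% = twice that signal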
# SR-BI DiI inh – inhibitors of SR-BI mediated HDL lipid uptake, primary screen, ldlA[mSR-BI] cells, fluorescence, single point; Scavenger receptor class B member 1 (Mus musculus), Q61009; ldlA[mSR-BI] CHO cells, DiI-HDL uptake fluorescence, 3 h; inhibition, % at 12.5 µM; 320,000 compounds, 0.96% hits; AID 488896, 2010;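 active means mean replicate inhibition of at least 70% and a set share of replicates each scoring 70 or more; inconclusive means meets just one of the two criteria; inactive means fails both criteria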;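 further: 0% = median of neutral control wells and 100% = median of positive control wells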
# Target sequence (Q61009 whole entry, looked up): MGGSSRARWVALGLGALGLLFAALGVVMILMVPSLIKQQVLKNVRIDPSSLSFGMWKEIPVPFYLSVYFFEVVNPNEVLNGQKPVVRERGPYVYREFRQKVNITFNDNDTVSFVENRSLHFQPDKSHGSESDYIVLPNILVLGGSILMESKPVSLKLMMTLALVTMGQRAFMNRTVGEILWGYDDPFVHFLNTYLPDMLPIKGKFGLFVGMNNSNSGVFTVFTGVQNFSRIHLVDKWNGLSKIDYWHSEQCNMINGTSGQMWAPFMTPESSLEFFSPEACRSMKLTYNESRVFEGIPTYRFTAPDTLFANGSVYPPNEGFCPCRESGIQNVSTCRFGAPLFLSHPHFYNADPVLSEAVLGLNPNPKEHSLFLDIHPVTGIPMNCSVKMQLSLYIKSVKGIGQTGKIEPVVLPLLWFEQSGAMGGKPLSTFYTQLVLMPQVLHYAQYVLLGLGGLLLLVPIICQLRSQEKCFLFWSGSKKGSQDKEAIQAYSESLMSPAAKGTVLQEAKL
# MITF TRPM1 HTS – activators of MITF-driven TRPM1 promoter reporter, primary screen, cell-based, SK-MEL-5, luciferase, single point; SK-MEL-5 TRPM1-promoter luciferase, 24 h; % of positive control, neutral wells = 0; activation, % at 12.5 µM; 300,000 compounds, 0.75% hits; AID 588334, 2011;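 active means mean activation of at least 80% with every replicate also reaching 80%; inconclusive means mean reaches 80% but some replicate falls short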;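 further: 0% = neutral control wells and 100% = parthenolide positive control wells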
# Wnt act – Wnt/beta-catenin pathway activators, primary screen, cell-based, plate reader, single point; activation, % at 9.35 µM; Wnt/beta-catenin reporter cell assay, activator; 300,000 compounds, 1.2% hits; in the data active means activation above about 30%, passing the limit was not always enough; inconclusive means no clear call, values can overlap the other calls;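 further: 0% = neutral control wells and 100% = positive control wells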
# SR-BI DiI-HDL act – activators of SR-BI mediated DiI-HDL uptake, primary screen, ldlA[mSR-BI] CHO cells, DiI fluorescence; 3 h; 100 = double the neutral-control signal; activation, % at 12.5 µM; 320,000 compounds, 0.096% hits;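 active means mean replicate activation of at least 60% and every replicate at or above 60%; inconclusive means mean or all-replicate condition met, but not both; inactive means mean below 60% and not all replicates reaching 60%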;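 further: 0% = median plate neutral-control signal and 100% = twice that signal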
#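 Material – SR-BI-overexpressing, LDLR-lacking CHO cells · Medium – BSA-supplemented, HEPES-buffered Ham's F12, pH 7.4 · Doses – single concentration · Times – compound with DiI-HDL co-incubation, 3 h at 37 °C · Measured by – bottom-read fluorescence, 550/595 nm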
# The depositor's hits bear a star; ? = inconclusive; · = no result given.
SMILES,HSF1 activator,SR-BI DiI inh,MITF TRPM1 HTS,Wnt act,SR-BI DiI-HDL act
O=C(NCc1ccccn1)Nc1cccc(Cl)c1,56*,-22,136*,38*,22
Cc1ccc(-n2c(C)cc(C(=O)CSc3nncs3)c2C)cc1,67*,7,29,·,-7
C=CCN1C(=O)c2cccc3c(N4CCCCC4)ccc(c23)C1=O,40,8,45,-3,-8
CCCc1cc(=O)n2[nH]c(-c3ccc(Cl)cc3)cc2n1,64*,5,·,11,-5
CC(=O)N(Cc1ccccc1)C(CC(=O)NCc1ccccc1)C(=O)O (stereo not given),·,-13,13,-5,13
O=C(Nc1nc2c(s1)CCCC2)c1ccc(Br)s1,59*,56,-2,·,-56
CC1=CC(C)C(=O)N(C)C(C)=C1 (stereo not given),·,·,·,-4,·
O=C(COC(=O)/C=C/c1ccccc1Cl)NC1CCCCCC1,-3,-65,12,-1,65*
COc1ccc(CCNC(=O)/C=C/c2ccco2)cc1OC,17,14,·,1,-14
O=C(OCc1ccccc1)c1c(-c2ccccc2)oc2c1C(OCCO)CCC2 (stereo not given),·,·,·,-2,·
Cc1ccc(-c2csc(=Nc3cccnc3)n2CCCN2CCCC2=O)cc1C,26,-74,-18,1,74*
CC(=O)c1ccc(-c2ccc(-c3cc(=O)oc4c(C(C)C)ccc(C)c34)cc2)cc1,·,6,-8,-2,-6
Cn1c2ccccc2c(=O)c2ccc(NCCc3cccs3)cc21,·,26,95*,?,-26
COc1ccc(NC(=O)Nc2nnc(-c3cccs3)s2)cc1,23,·,98*,41*,·
CC(C)NC(=O)C1(C)CSCC(=O)N1Cc1ccco1 (stereo not given),·,·,·,-2,·
O=C(NCCc1ccccc1Cl)[C@@H]1CCCN1C(=O)[C@@H](NC(=O)N1CCOCC1)c1ccccc1,·,·,·,0,·
c1ccc(OCCOc2ncnc3sccc23)cc1,36,-3,41,42*,3
Cc1cccc(C2=CC(=O)CC(C)(C)C2=O)c1,·,·,·,-2,·
C[C@H](CO)N1C[C@H](C)[C@H](CN(C)S(=O)(=O)c2cccs2)Oc2ncc(Br)cc2C1=O,·,·,·,-1,·
CCc1nc2oc3ccccc3c(=O)c2c(=O)n1-c1ccccc1,·,-6,35,53*,6
C/C(=N\Nc1cccc2cccnc12)c1ccc[nH]1,63*,56,48,42*,-56
COc1ccc(-c2nc(-c3ccncc3)no2)cc1,54*,·,60,28,·
COc1ccc(/C=C2\N=C(c3ccc(C)cc3)OC2=O)cc1,-1,10,-11,0,-10
Cc1cccc(NC(=O)Nc2cc(C)cc(C)n2)c1,53*,-8,78,·,8
O=C(O)c1cccc(S(=O)(=O)N2CCN(S(=O)(=O)c3ccc4ccccc4c3)CC2)c1,·,-15,-13,1,15
SMILES,HSF1 activator,SR-BI DiI inh,MITF TRPM1 HTS,Wnt act,SR-BI DiI-HDL act
Fc1ccc(Cn2ccc(-c3cnc(-c4ccccc4)s3)n2)cc1,62*,4,39,·,-4
Cc1ccc(-c2nc3ccc(Br)cn3c2Cc2cccc(Cl)c2)cc1,·,·,·,12,·
CCOc1ccc(S(=O)(=O)N(C)c2ccc(OCC(=O)Nc3nc(-c4cc(OC)ccc4OC)cs3)cc2)cc1,0,82*,16,-2,-82
CN(CCc1cn[nH]c1)Cc1nc(C(c2ccccc2)c2ccccc2)no1,46,-19,-4,-1,19
COc1cc(OC)cc(C(=O)Nc2cccc(NC(C)=O)c2)c1,3,25,-9,13,-25
CC(C)C(=O)Nc1nc(-c2ccc(S(=O)(=O)N3CCOCC3)cc2)cs1,5,1,3,-4,-1
Cc1cnc(CN(C)C(=O)C2CCC(=O)N(CCc3ccc(Cl)cc3)C2)[nH]1 (stereo not given),·,·,·,-1,·
N/C(=N\OC(=O)COc1ccc(Br)cc1Cl)c1ccncc1,·,-16,130*,67*,16
Cc1cc(Cl)ccc1NC(=O)/N=C1/NC(=O)CS1,·,·,·,0,·
Cc1cccc(/N=C/c2nc(-c3ccccc3Br)oc2O)n1,91*,35,56,12,-35
COC(=O)CCC(=O)COc1ccccc1C#N,4,-8,16,·,8
CC(=C/c1ccccc1)/C=N/NC(=O)c1cnccn1,24,-30,·,26,30
Cc1cn(CC(=O)NCC2CCCO2)c(=O)[nH]c1=O (stereo not given),·,5,-2,2,-5
CCCCCCN1CCN(C2CN(Cc3ccc([N+](=O)[O-])cc3)S(=O)(=O)C2)CC1 (stereo not given),·,·,·,-2,·
O=C(Cc1nc2ccccc2[nH]1)c1ccc(Br)cc1,101*,·,91*,17,·
COc1cc(/C=N/Nc2ccc(C(F)(F)F)cn2)ccc1O,34,12,10,31*,-12
CN(C(=O)c1cc(-c2ccc3c(c2)OCO3)on1)c1ccccc1,13,-4,101*,14,4
Cc1cccc(OCC(=O)Nc2ccc3c(c2)nc(CCN2CCN(c4ccccn4)CC2)n3C)c1,5,73*,-37,-2,-73
COc1ccccc1C(=O)NNC(=O)c1ccc(C)cc1,-1,7,·,-1,-7
Cc1ccc(N2CC(O)(c3cccs3)[N+]3=C2CCCC3)cc1 (stereo not given),3,-5,2,-1,5
COC(=O)[C@]12C[C@H](CC(=O)N3CCN(C(=O)C4CC4)CC3)C(=O)N(Cc3ccccc3)C1=C[C@H](C1CCCC1)O[C@@H]2C,·,·,·,1,·
Oc1ccccc1-c1cc(-c2ccco2)[nH]n1,25,22,44,·,-22
COc1ccc(C2=Nn3c(nnc3-c3ccccc3F)SC2)cc1OC1CCCC1,·,-13,3,36*,13
O=C(/C=C/Sc1ccccc1)c1ccc(Cl)cc1,161*,-16,48,·,16
C[C@@H]1CN([C@H](C)CO)C(=O)CCCn2nncc2CO[C@H]1CN(C)Cc1cccc(O)c1,·,·,·,-1,·
O=C(N/N=C/C(Cl)=C/c1ccccc1)c1ccco1,54*,12,80,12,-12
Cc1ccc(-c2cn3cccc(C)c3n2)cc1,78*,2,-6,1,-2
CCCOc1c(Br)cc(C(=O)OCc2cc(=O)n3ccsc3n2)cc1OC,·,10,-27,-2,-10
O=C(O)c1ccc(/C=N/Nc2ccc(C(F)(F)F)cn2)cc1,52*,-16,46,19,16
Cn1c(N)c(C(=O)COC(=O)c2cc(S(=O)(=O)N3CCOCC3)ccc2F)c(=O)n(C)c1=O,·,9,-82,96*,-9
